Experimental data from different studies.
Lines come from different studies, so protocols differ.
Organism: Pseudomonas aeruginosa
Read-out: microbial growth

| SMILES | test | test system | setting | MIC |
| --- | --- | --- | --- | --- |
| C/C(=C\c1ccc(C#N)cc1)C(=O)Nc1ccc(C(=O)N[C@@H](CC(N)=O)C(=O)Nc2ccc(C(=O)Nc3ccc(C(=O)Nc4ccc(C(=O)O)cc4)c(O)c3OC(C)C)cc2)cc1 | – | PA14 | – | 1 µg/mL |
| CN(C)[C@@H]1C(O)=C(C(N)=O)C(=O)[C@@]2(O)C(O)=C3C(=O)c4c(O)c(NC(=O)CNC(C)(C)C)nc(Cl)c4C[C@H]3C[C@@H]12.Cl.Cl.Cl | broth dilution | ATCC27853 | – | > 32 µg/mL |
| C=CCn1c(-c2ccc(Cl)c(Cl)c2)nc2ccccc21 | broth dilution | ATCC27853 | – | 512 µg/mL |
| CCCCCCC#Cc1cncc(-c2nnc(SCc3ccc([N+](=O)[O-])cc3)n2C)c1 | – | – | – | ≥ 20 µg/mL |
| CC(C)Oc1c(NC(=O)c2ccc(NC(=O)[C@H](CC(N)=O)NC(=O)c3cccc(-c4cccc(C#N)c4)c3)cc2)ccc(C(=O)Nc2ccc(C(=O)O)cc2)c1O | – | PA14 | – | > 64 µg/mL |
| CCCCCCCCCC(=O)Oc1c(C)c(O)c(C(=O)/C=C/c2ccccc2)c(OC)c1C | broth dilution | ATCC27853 | – | 5000 µg/mL |
| O=C(Nc1ccc(F)c(Cl)c1)c1cc(Cl)ccc1O | broth dilution | ATCC27853 | – | > 64 µg/mL |
| CN(C)CC(C)(C)CNc1nc(Cl)c2c(c1O)C(=O)C1=C(O)[C@]3(O)C(=O)C(C(N)=O)=C(O)[C@@H](N(C)C)[C@@H]3C[C@@H]1C2.Cl | broth dilution | ATCC27853 | – | 32 µg/mL |
| CC1(C)SC2C(NC(=O)C(NC(=O)C3=C(O)C(Cc4ccccc4)NC3=O)c3ccccc3)C(=O)N2C1C(=O)O (centres unmarked) | – | – | – | 6.25 µg/mL |
| Cn1cc(NC(=O)C(CC(N)=O)NC(=O)c2ccc(NC(=O)c3ccc(C#N)cc3)cc2)cc1-c1nc2ccc(C(=O)Nc3ccc(C(=O)O)cc3)c(O)c2[nH]1 (centres unmarked) | – | PA14 | – | > 64 µg/mL |
| CC(C)(C)OCC1NC(=O)C(C(=O)NC(C(=O)NC2C(=O)N3C2SC(C)(C)C3C(=O)O)c2ccccc2)=C1O (centres unmarked) | – | – | – | 12.5 µg/mL |
| C[C@@H](O)[C@H]1C(=O)N2C(C(=O)O)=C(S[C@@H]3CN[C@H](C(=O)N(C)C)C3)[C@H](C)[C@H]12 | broth dilution | – | 24 h | 0.25 µg/mL |
| CC(C)Oc1c(NC(=O)c2ccc(NC(=O)[C@H](CC(N)=O)NC(=O)c3ccc(NC(=O)c4ccc(C#N)cc4)cc3)cc2)ccc(C(=O)Nc2cc(C(=O)O)n(C)c2)c1O | – | PA14 | – | > 64 µg/mL |
| CCCCCCC/C=C/C(=O)N1C(=O)/C(=C(/C)O)C(=O)C1Cc1ccc(OC(C)(C)C)cc1 (centres unmarked) | – | PA01 | – | > 200 µg/mL |
| O=C(Cc1cc(O)c(O)c(O)c1)NCCCCCCCC[P+](c1ccccc1)(c1ccccc1)c1ccccc1.[Br-] | broth dilution | ATCC27853 | 18 h | > 32 µg/mL |
| CC1NC(=O)C(C(=O)NC(C(=O)NC2C(=O)N3C2SC(C)(C)C3C(=O)O)c2ccccc2)=C1O (centres unmarked) | – | – | – | 50 µg/mL |
| CCCCCCC#Cc1cncc(-c2nnc(SCc3ccc(C#N)cc3)n2C)c1 | – | – | – | ≥ 20 µg/mL |
| O=C(Nc1ccc(S(=O)(=O)c2nccs2)cc1)c1cc(N=Nc2nccs2)ccc1O | broth dilution | – | – | 100 µg/mL |
| O=c1cc(-c2ccccc2)oc2cc(O)c(O)c(O)c12 | broth dilution | PAO1 | – | 256 µg/mL |
| CN(C)C1CN(Cc2ccc3cc4c(c(O)c3c2)C(=O)C2=C(O)[C@]3(O)C(=O)C(C(N)=O)=C(O)[C@@H](N(C)C)[C@@H]3C[C@@H]2C4)C1 | broth dilution | ATCC27853 | – | 32 µg/mL |
| c1ccc(NCc2ccc(Oc3ccccn3)cc2)cc1 | – | – | – | > 25 µg/mL |
| CC(C)Oc1c(NC(=O)c2ccc(NC(=O)[C@H](CC(N)=O)NC(=O)c3ccc(NC(=O)c4ccc(C#N)cc4)cc3)cc2)ccc(C(=O)Nc2ccncc2)c1O | – | PA14 | – | > 64 µg/mL |
| CC1=NN(CNc2ccccc2)C(=O)C1=NNn1c(-c2ccccc2)nc2ccccc2c1=O | broth dilution | – | 24 h | 111 µM |
| CN(C)Cc1ccc2cc3c(c(O)c2c1)C(=O)C1=C(O)[C@]2(O)C(=O)C(C(N)=O)=C(O)[C@@H](N(C)C)[C@@H]2C[C@@H]1C3 | broth dilution | ATCC27853 | – | 32 µg/mL |
| CN(C)c1cc(CNCC(C)(C)C)c(O)c2c1C[C@H]1C[C@H]3[C@H](N(C)C)C(O)=C(C(N)=O)C(=O)[C@@]3(O)C(O)=C1C2=O | broth dilution | ATCC27853 | – | > 32 µg/mL |

| SMILES | test | test system | setting | MIC |
| --- | --- | --- | --- | --- |
| O=C(O)c1cn(C2CC2)c2cc(N3CCNCC3)c(F)cc2c1=O | – | – | – | 1.6 µg/mL |
| CC(C)Oc1c(NC(=O)c2ccc(NC(=O)[C@H](CC(N)=O)NC(=O)c3ccc(NC(=O)c4ccc(C#N)c(F)c4)cc3)cc2)ccc(C(=O)Nc2ccc(C(=O)O)cc2)c1O | – | PA14 | – | 8 µg/mL |
| CCCCCCC/C=C/C(=O)N1C(=O)/C(=C(\O)CCCC)C(=O)C1CC(C)C (centres unmarked) | – | PA01 | – | > 200 µg/mL |
| O=C(O)c1cn(C2CC2)c2cc(N3CCNCC3)c(F)cc2c1=O | broth dilution | – | 24 h | 9.43 µM |
| O=C(CCCCCCCCCC[P+](c1ccccc1)(c1ccccc1)c1ccccc1)Nc1cc(O)c(O)c(O)c1.[Br-] | broth dilution | ATCC27853 | 18 h | > 32 µg/mL |
| COc1c(C)c(OC(=O)c2ccccc2)c(C)c(O)c1C(=O)/C=C/c1ccccc1 | broth dilution | ATCC27853 | – | 5000 µg/mL |
| O=[N+]([O-])c1ccc(-c2nc3cc(F)ccc3[nH]2)o1 | broth dilution | ATCC27853 | – | > 64 µg/mL |
| NC[C@@H]1CN[C@H](CNC(=O)c2cc3ccc(-c4ccc(F)cc4)cc3[nH]2)C1 | broth dilution | PAO1 | – | 25 µg/mL |
| CC1COc2c(N3CCN(C)CC3)c(F)cc3c(=O)c(C(=O)O)cn1c23 (centres unmarked) | broth dilution | PAO1 | – | 1 µg/mL |
| CC(C)CCNc1nc(Cl)c2c(c1O)C(=O)C1=C(O)[C@]3(O)C(=O)C(C(N)=O)=C(O)[C@@H](N(C)C)[C@@H]3C[C@@H]1C2.Cl.Cl.Cl | broth dilution | ATCC27853 | – | > 32 µg/mL |
| Clc1ccc(-c2nc3ccccc3n2Cc2ccccc2)cc1Cl | broth dilution | ATCC27853 | – | 256 µg/mL |
| Cc1ccc(C)n1-c1ccc(C(=O)NNC=O)cc1 | broth dilution | ATCC10145 | 18 h | 125 µg/mL |
| Cc1ccc(NCc2ccc(Oc3ccccn3)cc2)cc1 | – | – | – | > 50 µg/mL |
| CN(Cc1ccc2cc3c(c(O)c2c1)C(=O)C1=C(O)[C@]2(O)C(=O)C(C(N)=O)=C(O)[C@@H](N(C)C)[C@@H]2C[C@@H]1C3)c1ccccc1 | broth dilution | ATCC27853 | – | 32 µg/mL |
| C[C@H]1COc2c(N3CCN(C)CC3)c(F)cc3c(=O)c(C(=O)O)cn1c23 | broth dilution | – | – | 138 µM |
| O=C(CCCCCCCC[P+](c1ccccc1)(c1ccccc1)c1ccccc1)Nc1cc(O)c(O)c(O)c1.[Br-] | broth dilution | ATCC27853 | 18 h | > 32 µg/mL |
| Cc1ccc(C)n1-c1ccc(-c2nnc(S)s2)cc1 | broth dilution | ATCC10145 | 18 h | 2 µg/mL |
| C/C(=C\c1ccc(C#N)cc1)C(=O)Nc1ccc(C(=O)N[C@@H](CC(N)=O)C(=O)Nc2ccc(C(=O)Nc3ccc(C(=O)Nc4ccc(C(=O)O)cc4)c(O)c3OCC(C)C)cc2)cc1 | – | PA14 | – | > 64 µg/mL |
| C[C@H]1COc2c(N3CCN(C)CC3)c(F)cc3c(=O)c(C(=O)O)cn1c23 | agar dilution | ATCC27 | – | 1 µg/mL |
| C=CCOc1c(C)c(O)c(C(=O)/C=C/c2ccccc2)c(OC)c1C | broth dilution | ATCC27853 | – | 5000 µg/mL |
| CN(C)c1cc(NC(=O)CNC(C)(C)C)c(O)c2c1C[C@H]1C[C@H]3[C@H](N(C)C)C(O)=C(C(N)=O)C(=O)[C@@]3(O)C(O)=C1C2=O | broth dilution | ATCC27853 | – | 8 µg/mL |
| CCCCCCC/C=C/C(=O)N1C(=O)/C(=C(\O)c2ccncc2)C(=O)C1CC(C)C (centres unmarked) | – | PA01 | – | > 200 µg/mL |
| COc1c(C(=O)Nc2ccc(C(=O)O)cc2)ccc2nc(-c3cc(NC(=O)C(CC(N)=O)NC(=O)c4ccc(NC(=O)c5ccc(C#N)cc5)cc4)cn3C)[nH]c12 (centres unmarked) | – | PA14 | – | > 64 µg/mL |
| Cc1cc(=O)[nH]n1C(=O)c1ccc(-n2c(C)ccc2C)cc1 | broth dilution | ATCC10145 | 18 h | 250 µg/mL |
| CC(C)OCCNc1nc(Cl)c2c(c1O)C(=O)C1=C(O)[C@]3(O)C(=O)C(C(N)=O)=C(O)[C@@H](N(C)C)[C@@H]3C[C@@H]1C2.Cl.Cl.Cl | broth dilution | ATCC27853 | – | > 32 µg/mL |
